Data from ChEMBL document CHEMBL1955824, “Indeno[1,2-b]indole derivatives as a novel class of potent human protein kinase CK2 inhibitors” (Bioorg Med Chem, 2012).

What was measured:
[1] = molecular target: Casein kinase II alpha/beta (Homo sapiens) (UniProt P67870+P68400); test: Inhibition of human CSNK2A1/2B expressed in Escherichia coli BL21(DE3) using RRRDDDSDDD as substrate at 10 uM after 15 mins by scintillation counting
How it was run: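 Holoenzyme from CSNK2A1 and CSNK2B subunits expressed separately in E. coli, extracts combined, column-purified. Enzyme preincubated with inhibitor in DMSO in Tris pH 7.5 kinase buffer. Final ATP 60 µM, peptide 114 µM. Incubated 37 °C for 15 min, spotted on P81 paper, washed with phosphoric acid and ethanol, then counted. Controls: DMSO (0%), no CK2 (100%).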

[2] = Inhibition of calf thymus casein kinase-2 using casein as substrate after 15 mins by liquid scintillation counting; parameters: species or system Bos taurus
[3] = molecular target: Cyclin-dependent kinase 4/cyclin D1 (Homo sapiens, UniProt P11802); test: Inhibition of human recombinant CDK4/CyclinD1 expressed in Sf9 cells using RB-CTF as substrate after 80 mins by scintillation counting
How it was run: (§1)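 Commercial radiometric panel of His-tagged or GST-fused human kinases expressed in Sf9 cells, affinity-purified. Inhibitor added in 10% DMSO. Ten concentrations tested in singlicate; IC50 taken from dose–response curves.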

[4] = molecular target: Cyclin-dependent kinase 2/cyclin A (Homo sapiens, UniProt P24941); test: Inhibition of human recombinant CDK2/CyclinA expressed in Sf9 cells using histone H1 as substrate after 80 mins by scintillation counting; how it was run: as §1
[5] = Growth inhibition of human KYSE-70 cells at 20 uM after 96 hrs by crystal violet staining; format: functional; conditions: KYSE-70, 96 h, read-out: GI
How it was run: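 KYSE-70 esophageal cancer cells grown in RPMI 1640 with 10% FCS, penicillin G and streptomycin. Cells exposed 96 h to compounds dissolved in DMF (final solvent 0.1%). Fixed 20 min in 1% glutaraldehyde, stained 30 min with 0.02% crystal violet, washed 30 min in water. Bound dye dissolved in ethanol/water 7:3, absorbance read at 570 nm.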

Ephrin type-B receptor 4 = Ephrin type-B receptor 4 (Homo sapiens, UniProt P54760); test: Inhibition of human recombinant EPHB4 expressed in Sf9 cells using poly(E,Y)4:1 as substrate after 80 mins by scintillation counting; how it was run: as §1
[6] = molecular target: Mitogen-activated protein kinase kinase kinase 8 (Homo sapiens, UniProt P41279); test: Inhibition of human recombinant COT expressed in Sf9 cells assessed as autophosphorylation after 80 mins by scintillation counting; how it was run: as §1
[7] = molecular target: NUAK family SNF1-like kinase 1 (Homo sapiens, UniProt O60285); test: Inhibition of human recombinant ARK5 expressed in Sf9 cells assessed as autophosphorylation after 80 mins by scintillation counting; how it was run: as §1
Insulin receptor = Insulin receptor (Homo sapiens, UniProt P06213); test: Inhibition of human recombinant INS-R expressed in Sf9 cells using poly(A,E,K,Y)6:2:5:1 as substrate after 80 mins by scintillation counting; how it was run: as §1
[8] = molecular target: Insulin-like growth factor 1 receptor (Homo sapiens, UniProt P08069); test: Inhibition of human recombinant IGF1R expressed in Sf9 cells using poly(E,Y)4:1 as substrate after 80 mins by scintillation counting; how it was run: as §1
[9] = molecular target: Serine/threonine-protein kinase PLK1 (Homo sapiens, UniProt P53350); test: Inhibition of human recombinant PLK1 expressed in Sf9 cells using casein as substrate after 80 mins by scintillation counting; how it was run: as §1
[10] = molecular target: Hepatocyte growth factor receptor (Homo sapiens, UniProt P08581); test: Inhibition of human recombinant MET expressed in Sf9 cells using poly(A,E,K,Y)6:2:5:1 as substrate after 80 mins by scintillation counting; how it was run: as §1
Aurora kinase A = Aurora kinase A (Homo sapiens, UniProt O14965); test: Inhibition of human recombinant aurora-A expressed in Sf9 cells using tetra(LRRWSLG) as substrate after 80 mins by scintillation counting; how it was run: as §1
Angiopoietin-1 receptor = Angiopoietin-1 receptor (Homo sapiens, UniProt Q02763); test: Inhibition of human recombinant TIE2 expressed in Sf9 cells using poly(E,Y)4:1 as substrate after 80 mins by scintillation counting; how it was run: as §1
[11] = molecular target: Serine/threonine-protein kinase B-raf (Homo sapiens, UniProt P15056); test: Inhibition of human recombinant B-RAF expressed in Sf9 cells using MEK1 KM as substrate after 80 mins by scintillation counting; how it was run: as §1
[12] = molecular target: Proto-oncogene tyrosine-protein kinase Src (Homo sapiens, UniProt P12931); test: Inhibition of human recombinant SRC expressed in Sf9 cells using poly(E,Y)4:1 as substrate after 80 mins by scintillation counting; how it was run: as §1
[13] = molecular target: Vascular endothelial growth factor receptor 3 (Homo sapiens, UniProt P35916); test: Inhibition of human recombinant VEGF-R3 expressed in Sf9 cells using poly(E,Y)4:1 as substrate after 80 mins by scintillation counting; how it was run: as §1
Focal adhesion kinase 1 = Focal adhesion kinase 1 (Homo sapiens, UniProt Q05397); test: Inhibition of human recombinant FAK expressed in Sf9 cells using poly(E,Y)4:1 as substrate after 80 mins by scintillation counting; how it was run: as §1
[14] = molecular target: Serine/threonine-protein kinase PLK4 (Homo sapiens, UniProt O00444); test: Inhibition of human recombinant SAK expressed in Sf9 cells using p38alpha-KRKR as substrate after 80 mins by scintillation counting; how it was run: as §1
[15] = molecular target: Receptor tyrosine-protein kinase erbB-2 (Homo sapiens, UniProt P04626); test: Inhibition of human recombinant ERBB2 expressed in Sf9 cells using poly(E,Y)4:1 as substrate after 80 mins by scintillation counting; how it was run: as §1
Aurora kinase B = Aurora kinase B (Homo sapiens, UniProt Q96GD4); test: Inhibition of human recombinant aurora-B expressed in Sf9 cells using tetra(LRRWSLG) as substrate after 80 mins by scintillation counting; how it was run: as §1
[16] = molecular target: RAC-alpha serine/threonine-protein kinase (Homo sapiens, UniProt P31749); test: Inhibition of human recombinant AKT1 expressed in Sf9 cells using GSK3(14-27) as substrate after 80 mins by scintillation counting; how it was run: as §1
[17] = molecular target: Vascular endothelial growth factor receptor 2 (Homo sapiens, UniProt P35968); test: Inhibition of human recombinant VEGF-R2 expressed in Sf9 cells using poly(E,Y)4:1 as substrate after 80 mins by scintillation counting; how it was run: as §1
[18] = Inhibition of rat liver casein kinase-2 preincubated for 5 mins prior ATP addition measured after 40 mins
[19] = molecular target: Casein kinase II alpha/beta (Homo sapiens, UniProt P68400); test: Inhibition of human CSNK2A1/2B expressed in Escherichia coli BL21(DE3) using RRRDDDSDDD as substrate after 15 mins by scintillation counting
[20] = Inhibition of casein kinase-2
How it was run: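 Recombinant human CK2 holoenzyme (CSNK2A1 and CSNK2B expressed separately in E. coli, extracts combined and purified), preincubated with compound in DMSO in kinase buffer pH 7.5. 37 °C, 15 min, P81 paper, scintillation counting. IC50 from dose–response over 0.01–30 µM, at least triplicate independent experiments.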

Casein kinase II alpha/beta (Homo sapiens), sequence (P67870 2-215 limits assumed): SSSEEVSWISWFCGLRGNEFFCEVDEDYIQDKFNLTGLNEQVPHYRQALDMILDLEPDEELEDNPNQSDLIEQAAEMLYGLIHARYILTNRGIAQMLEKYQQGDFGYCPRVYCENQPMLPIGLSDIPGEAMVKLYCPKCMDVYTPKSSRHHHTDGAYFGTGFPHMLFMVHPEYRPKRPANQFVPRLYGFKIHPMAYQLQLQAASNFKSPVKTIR
Casein kinase II alpha/beta (Homo sapiens), sequence (P68400 whole entry partner): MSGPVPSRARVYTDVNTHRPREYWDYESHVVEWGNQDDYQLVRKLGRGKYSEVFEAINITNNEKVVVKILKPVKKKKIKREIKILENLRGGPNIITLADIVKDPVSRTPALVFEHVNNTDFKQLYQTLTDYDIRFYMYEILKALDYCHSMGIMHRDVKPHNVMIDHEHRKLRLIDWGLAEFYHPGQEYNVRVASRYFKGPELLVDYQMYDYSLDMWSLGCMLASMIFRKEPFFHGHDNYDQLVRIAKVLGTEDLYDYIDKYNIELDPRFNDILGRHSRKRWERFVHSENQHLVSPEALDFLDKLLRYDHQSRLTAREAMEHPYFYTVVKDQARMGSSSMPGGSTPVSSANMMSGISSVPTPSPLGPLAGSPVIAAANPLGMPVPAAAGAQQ
Angiopoietin-1 receptor, sequence (Q02763 whole entry): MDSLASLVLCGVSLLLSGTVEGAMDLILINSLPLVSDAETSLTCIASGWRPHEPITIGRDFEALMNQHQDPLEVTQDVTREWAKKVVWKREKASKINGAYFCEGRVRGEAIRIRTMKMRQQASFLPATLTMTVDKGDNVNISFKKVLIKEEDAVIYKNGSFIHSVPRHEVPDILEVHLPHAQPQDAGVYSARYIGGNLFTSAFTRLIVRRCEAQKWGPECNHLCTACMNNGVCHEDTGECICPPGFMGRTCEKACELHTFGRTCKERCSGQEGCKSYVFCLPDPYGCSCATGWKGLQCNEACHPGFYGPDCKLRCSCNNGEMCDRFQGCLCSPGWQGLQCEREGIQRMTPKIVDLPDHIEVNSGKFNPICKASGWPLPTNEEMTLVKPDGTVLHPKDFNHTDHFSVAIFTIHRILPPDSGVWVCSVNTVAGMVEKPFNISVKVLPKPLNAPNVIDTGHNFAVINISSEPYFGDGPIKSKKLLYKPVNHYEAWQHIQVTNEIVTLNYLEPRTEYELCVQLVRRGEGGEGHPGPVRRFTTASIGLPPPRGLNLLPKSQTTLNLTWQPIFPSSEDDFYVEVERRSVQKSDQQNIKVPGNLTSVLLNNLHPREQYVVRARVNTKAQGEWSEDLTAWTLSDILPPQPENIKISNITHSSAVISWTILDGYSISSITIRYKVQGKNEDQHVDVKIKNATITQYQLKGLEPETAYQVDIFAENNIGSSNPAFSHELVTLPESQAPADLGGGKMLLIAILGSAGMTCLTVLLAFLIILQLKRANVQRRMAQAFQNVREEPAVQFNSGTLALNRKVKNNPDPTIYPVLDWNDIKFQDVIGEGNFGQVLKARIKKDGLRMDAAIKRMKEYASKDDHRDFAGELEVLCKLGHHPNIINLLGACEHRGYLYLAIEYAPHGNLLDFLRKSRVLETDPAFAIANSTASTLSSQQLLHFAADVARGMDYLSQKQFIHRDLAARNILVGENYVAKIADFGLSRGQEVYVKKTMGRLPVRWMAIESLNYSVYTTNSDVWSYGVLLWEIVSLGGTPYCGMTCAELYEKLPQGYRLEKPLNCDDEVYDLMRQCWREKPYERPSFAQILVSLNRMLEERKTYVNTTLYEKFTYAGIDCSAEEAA
Serine/threonine-protein kinase PLK1, sequence (P53350 whole entry): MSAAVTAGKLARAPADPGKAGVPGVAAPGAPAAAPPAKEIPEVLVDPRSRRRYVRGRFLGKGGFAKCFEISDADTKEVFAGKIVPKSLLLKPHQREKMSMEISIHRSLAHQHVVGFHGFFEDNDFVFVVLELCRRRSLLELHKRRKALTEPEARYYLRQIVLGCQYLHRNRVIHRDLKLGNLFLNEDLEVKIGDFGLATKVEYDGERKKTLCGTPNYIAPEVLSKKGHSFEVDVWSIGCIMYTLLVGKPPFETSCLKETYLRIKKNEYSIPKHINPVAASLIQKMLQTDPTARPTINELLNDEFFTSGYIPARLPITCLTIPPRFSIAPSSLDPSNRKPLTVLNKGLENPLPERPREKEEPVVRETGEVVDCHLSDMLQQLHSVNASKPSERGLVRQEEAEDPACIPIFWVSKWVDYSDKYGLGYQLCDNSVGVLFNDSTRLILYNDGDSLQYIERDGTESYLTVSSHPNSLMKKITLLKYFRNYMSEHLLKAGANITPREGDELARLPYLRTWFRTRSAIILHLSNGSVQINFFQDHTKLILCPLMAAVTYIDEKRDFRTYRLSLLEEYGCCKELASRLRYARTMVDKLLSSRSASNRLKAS
RAC-alpha serine/threonine-protein kinase, sequence (P31749 whole entry): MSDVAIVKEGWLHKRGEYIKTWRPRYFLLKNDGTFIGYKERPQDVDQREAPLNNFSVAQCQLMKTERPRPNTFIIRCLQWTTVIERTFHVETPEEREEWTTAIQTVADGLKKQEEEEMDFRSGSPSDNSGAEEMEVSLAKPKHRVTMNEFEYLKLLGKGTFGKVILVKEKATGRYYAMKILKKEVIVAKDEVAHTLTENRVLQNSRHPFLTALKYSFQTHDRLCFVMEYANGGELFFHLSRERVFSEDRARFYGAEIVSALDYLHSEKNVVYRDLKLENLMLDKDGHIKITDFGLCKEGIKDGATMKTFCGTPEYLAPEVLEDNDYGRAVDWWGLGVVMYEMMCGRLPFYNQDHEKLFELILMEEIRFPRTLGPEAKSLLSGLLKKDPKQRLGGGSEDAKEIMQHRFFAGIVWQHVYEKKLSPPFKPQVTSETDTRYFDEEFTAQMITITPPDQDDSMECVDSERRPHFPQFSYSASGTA
Vascular endothelial growth factor receptor 3, sequence (P35916 whole entry): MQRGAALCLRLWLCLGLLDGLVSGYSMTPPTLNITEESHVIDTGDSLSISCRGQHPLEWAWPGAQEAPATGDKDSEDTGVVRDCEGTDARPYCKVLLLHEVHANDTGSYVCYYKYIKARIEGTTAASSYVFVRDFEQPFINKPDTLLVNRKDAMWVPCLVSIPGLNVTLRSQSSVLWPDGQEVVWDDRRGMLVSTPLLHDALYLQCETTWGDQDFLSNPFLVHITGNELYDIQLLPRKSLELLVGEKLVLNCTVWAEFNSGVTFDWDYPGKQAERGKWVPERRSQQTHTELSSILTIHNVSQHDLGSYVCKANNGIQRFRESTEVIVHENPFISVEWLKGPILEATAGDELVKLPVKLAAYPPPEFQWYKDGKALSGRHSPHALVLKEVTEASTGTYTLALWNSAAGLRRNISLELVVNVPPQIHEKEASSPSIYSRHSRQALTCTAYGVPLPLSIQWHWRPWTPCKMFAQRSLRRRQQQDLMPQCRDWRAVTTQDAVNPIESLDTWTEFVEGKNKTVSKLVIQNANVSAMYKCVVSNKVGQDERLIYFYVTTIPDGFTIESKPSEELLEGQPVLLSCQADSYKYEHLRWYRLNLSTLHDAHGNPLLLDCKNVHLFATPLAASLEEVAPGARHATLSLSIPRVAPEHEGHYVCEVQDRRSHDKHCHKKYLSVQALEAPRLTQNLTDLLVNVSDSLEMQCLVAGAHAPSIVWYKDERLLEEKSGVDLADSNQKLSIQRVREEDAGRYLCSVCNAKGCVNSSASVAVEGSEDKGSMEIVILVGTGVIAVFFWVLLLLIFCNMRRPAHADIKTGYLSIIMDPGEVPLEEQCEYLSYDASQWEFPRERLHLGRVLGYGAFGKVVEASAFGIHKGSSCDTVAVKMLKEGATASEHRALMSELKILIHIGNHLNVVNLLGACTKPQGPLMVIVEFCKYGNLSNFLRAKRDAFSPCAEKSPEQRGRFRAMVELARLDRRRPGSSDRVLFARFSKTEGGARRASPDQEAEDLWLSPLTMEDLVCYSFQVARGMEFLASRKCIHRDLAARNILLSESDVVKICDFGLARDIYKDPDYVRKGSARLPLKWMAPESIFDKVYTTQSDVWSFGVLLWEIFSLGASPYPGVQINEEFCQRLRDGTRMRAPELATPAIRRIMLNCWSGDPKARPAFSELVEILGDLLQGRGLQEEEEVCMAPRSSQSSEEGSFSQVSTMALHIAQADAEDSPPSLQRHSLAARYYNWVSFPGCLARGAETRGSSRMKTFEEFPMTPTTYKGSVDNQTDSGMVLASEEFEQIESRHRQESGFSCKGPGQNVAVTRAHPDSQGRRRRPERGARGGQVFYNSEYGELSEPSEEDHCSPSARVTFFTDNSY
Mitogen-activated protein kinase kinase kinase 8, sequence (P41279 whole entry): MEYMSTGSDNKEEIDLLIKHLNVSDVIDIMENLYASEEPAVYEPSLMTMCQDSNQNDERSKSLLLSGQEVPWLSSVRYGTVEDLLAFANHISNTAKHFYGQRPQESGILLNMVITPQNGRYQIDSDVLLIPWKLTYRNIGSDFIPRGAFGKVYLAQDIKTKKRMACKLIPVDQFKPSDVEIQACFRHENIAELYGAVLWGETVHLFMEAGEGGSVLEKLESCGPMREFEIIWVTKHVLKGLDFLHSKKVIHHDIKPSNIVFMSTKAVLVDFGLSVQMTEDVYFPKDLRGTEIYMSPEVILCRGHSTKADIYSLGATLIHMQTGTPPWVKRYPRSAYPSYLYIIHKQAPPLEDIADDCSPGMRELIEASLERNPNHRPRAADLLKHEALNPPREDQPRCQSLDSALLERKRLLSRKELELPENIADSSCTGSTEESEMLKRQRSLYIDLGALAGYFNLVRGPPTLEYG
Aurora kinase A, sequence (O14965 whole entry): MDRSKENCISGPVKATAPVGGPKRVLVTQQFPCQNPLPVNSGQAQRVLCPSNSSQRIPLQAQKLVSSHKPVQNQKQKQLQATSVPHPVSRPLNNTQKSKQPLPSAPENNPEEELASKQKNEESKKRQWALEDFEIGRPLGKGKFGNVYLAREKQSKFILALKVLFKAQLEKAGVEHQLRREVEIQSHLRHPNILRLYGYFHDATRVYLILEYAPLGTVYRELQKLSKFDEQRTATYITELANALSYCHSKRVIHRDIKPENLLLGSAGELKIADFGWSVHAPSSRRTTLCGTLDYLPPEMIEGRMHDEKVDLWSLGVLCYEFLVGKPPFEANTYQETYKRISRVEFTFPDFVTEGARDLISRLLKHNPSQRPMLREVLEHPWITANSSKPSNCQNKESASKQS

## O=C1CCCc2c1c1c(n2CCCc2ccccc2)-c2ccccc2C1=O
[1]
  inhibition: 27%

## CC1CC(=O)c2c3c(n(Cc4ccccc4)c2C1)-c1ccccc1C3=O (racemic)
[1]
  inhibition: 11%

## COc1ccc(CCn2c3c(c4c2-c2ccccc2C4=O)C(=O)CCC3)cc1OC
[1]
  inhibition: 50%

## O=C1CCCc2c1c1c(n2Cc2ccccc2)-c2ccccc2C1=O
[1]
  inhibition: 48%

## COc1ccc(Cn2c3c(c4c2-c2ccccc2C4=O)C(=O)CCC3)cc1
[1]
  inhibition: 41%

## COc1ccc(CCn2c3c(c4c(O)cccc42)C(=O)c2ccccc2-3)cc1OC
[1]
  inhibition: 34%

## O=C1CCCc2c1c1c(n2CCc2ccccc2)-c2ccccc2C1=O
[1]
  inhibition: 67%

## Brc1c(Br)c(Br)c2[nH]nnc2c1Br [TETRABROMOBENZOTRIAZOLE]
[2]
  IC50: 1.6 µM

## O=C1CCCc2c1c1c(n2Cc2ccccn2)-c2ccccc2C1=O
[1]
  inhibition: 30%

## CC(C)n1c2c(c3c1-c1ccccc1C3=O)C(=O)CCC2
[3]
  IC50: > 35 µM
[4]
  IC50: > 35 µM
[5]
  inhibition of growth at 20 µM: 25%
Ephrin type-B receptor 4
  IC50: > 35 µM
[6]
  IC50: > 35 µM
[7]
  IC50: > 35 µM
Insulin receptor
  IC50: > 35 µM
[8]
  IC50: > 35 µM
[9]
  IC50: > 35 µM
[10]
  IC50: > 35 µM
Aurora kinase A
  IC50: > 35 µM
Angiopoietin-1 receptor
  IC50: > 35 µM
[11]
  IC50: > 35 µM
[12]
  IC50: > 35 µM
[13]
  IC50: > 35 µM
Focal adhesion kinase 1
  IC50: > 35 µM
[14]
  IC50: > 35 µM
[15]
  IC50: > 35 µM
Aurora kinase B
  IC50: > 35 µM
[16]
  IC50: > 35 µM
[17]
  IC50: > 35 µM

## O=C1CCCc2[nH]c3c(c21)C(=O)c1ccccc1-3
[1]
  inhibition: 19%

## COC(=O)C1C(=O)c2c3c(n(Cc4ccccc4)c2CC1C)-c1ccccc1C3=O (configuration not stated)
[1]
  inhibition: 15%

## O=C1CCCc2c1c1c(n2-c2ccccc2)-c2ccccc2C1=O
[1]
  inhibition: 60%

## O=C1c2ccccc2-c2c1c1c(O)cc(-c3ccccc3)cc1n2Cc1ccccc1
[1]
  inhibition: 31%

## O=c1oc2c(O)c(O)cc3c(=O)oc4c(O)c(O)cc1c4c23 [ELLAGIC ACID]
[3]
  IC50: 1.09 µM
[4]
  IC50: 3.39 µM
Ephrin type-B receptor 4
  IC50: 1.83 µM
[6]
  IC50: 2.37 µM
[7]
  IC50: 0.51 µM
Insulin receptor
  IC50: 0.34 µM
[8]
  IC50: 0.25 µM
[9]
  IC50: 3.34 µM
[10]
  IC50: 0.58 µM
Aurora kinase A
  IC50: 2.48 µM
Angiopoietin-1 receptor
  IC50: 0.26 µM
[11]
  IC50: 1.76 µM
[12]
  IC50: 0.8 µM
[13]
  IC50: 1.54 µM
Focal adhesion kinase 1
  IC50: 3.11 µM
[14]
  IC50: 2.97 µM
[15]
  IC50: 3.54 µM
Aurora kinase B
  IC50: 2.5 µM
[16]
  IC50: 3.34 µM
[17]
  IC50: 0.79 µM

## COC(=O)C1C(=O)c2c([nH]c3c2C(=O)c2ccccc2-3)CC1C (configuration not stated)
[1]
  inhibition: 28%

## Cc1cc(O)c2c(c1)C(=O)c1cc(O)cc(O)c1C2=O [EMODIN]
[18]
  IC50: 0.89 µM

## CC1(C)CC(=O)c2c3c(n(Cc4ccccc4)c2C1)-c1ccccc1C3=O
[1]
  inhibition: 10%

## O=C1CC(c2ccccc2)Cc2c1c1c(n2Cc2ccccc2)-c2ccccc2C1=O (racemic)
[1]
  inhibition: 3%

## CC(c1ccccc1)n1c2c(c3c1-c1ccccc1C3=O)C(=O)CCC2 (configuration not stated)
[19]
  IC50: 4.66 µM
[1]
  inhibition: 66%

## OC[C@H]1O[C@@H](n2cnc3cc(Cl)c(Cl)cc32)[C@H](O)[C@@H]1O [DICHLORORIBOBENZIMIDAZOLE]
[20]
  IC50: 15 µM

## O=C1c2ccccc2-c2c1c1c(O)cccc1n2Cc1ccccc1
[1]
  inhibition: 25%
